Common to all, as to type: functional
Experiment [1] concerns Aspergillus flavus. Briefly: Antifungal activity against Aspergillus flavus NCIM 524 at MIC after 3 to 4 days by agar well diffusion method. The procedure, abridged: (§1)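 Sabouraud agar (peptone, D-glucose, agar; pH 5.7) seeded with spore suspension made by transferring a loopful of fungus to 3 mL normal saline. Excess decanted, plates dried 1 h at 37 °C. Compounds in DMSO at MIC added to punched wells; DMSO control. Triplicate plates kept 3–4 days at 37 °C.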

For experiment [2], the system named is Aspergillus flavus. Briefly: Antifungal activity against Aspergillus flavus NCIM 524 by serial plate dilution method.
In experiment [3] the test system is Aspergillus fumigatus. Briefly: Antifungal activity against Aspergillus fumigatus NCIM 902 at MIC after 3 to 4 days by agar well diffusion method. The procedure, abridged:
as §1

Experiment [4] concerns Trichophyton mentagrophytes. Briefly: Antifungal activity against recultured Trichophyton mentagrophytes by serial plate dilution method.
Experiment [5] has as its system Escherichia coli. Description: Antibacterial activity against Escherichia coli ATCC 25922 after 16 to 18 hrs by serial plate dilution method. In short, it runs like this: (§2)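 Drug serially diluted in Mueller–Hinton broth in tubes, adjusted to pH 5.0 with phosphate buffer. Inoculated with standardized bacterial suspension and incubated 16–18 h at 37 °C. MIC taken as lowest concentration with no visible growth.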

The subject of experiment [6] is Talaromyces marneffei. Description: Antifungal activity against recultured Penicillium marneffei at MIC after 3 to 4 days by agar well diffusion method. The procedure, abridged: as §1
Experiment [7] has as its system Talaromyces marneffei. Description: Antifungal activity against recultured Penicillium marneffei by serial plate dilution method.
Experiment [8] concerns Staphylococcus aureus. Description: Antibacterial activity against Staphylococcus aureus ATCC 25923 at MIC after 3 to 4 days by agar well diffusion method.
For experiment [9], the system named is Escherichia coli. Description: Antibacterial activity against Escherichia coli ATCC 25922 at MIC after 3 to 4 days by agar well diffusion method.
For experiment [10], the system named is Klebsiella pneumoniae. Briefly: Antibacterial activity against recultured Klebsiella pneumoniae at MIC after 3 to 4 days by agar well diffusion method.
The subject of experiment [11] is Klebsiella pneumoniae. Description: Antibacterial activity against recultured Klebsiella pneumoniae after 16 to 18 hrs by serial plate dilution method. The procedure, abridged: as §2
For experiment [12], the system named is Trichophyton mentagrophytes. Briefly: Antifungal activity against recultured Trichophyton mentagrophytes at MIC after 3 to 4 days by agar well diffusion method. In short, it runs like this: as §1
Experiment [13] relates to Pseudomonas aeruginosa. Description: Antibacterial activity against Pseudomonas aeruginosa ATCC 27853 after 16 to 18 hrs by serial plate dilution method. The procedure, abridged:
as §2

In experiment [14] the test system is Aspergillus fumigatus. Briefly: Antifungal activity against Aspergillus fumigatus NCIM 902 by serial plate dilution method.
For experiment [15], the system named is Staphylococcus aureus. Briefly: Antibacterial activity against Staphylococcus aureus ATCC 25923 after 16 to 18 hrs by serial plate dilution method. In short, it runs like this:
as §2

Experiment [16] concerns Pseudomonas aeruginosa. Description: Antibacterial activity against Pseudomonas aeruginosa ATCC 27853 at MIC after 3 to 4 days by agar well diffusion method.

In brackets after ≈: the same amount, converted by molar mass. A value given as a limit tells only on which side of the number the result lay.

With `FC(F)(F)c1cccc2c(N3CCOCC3)c(-c3nnc(S)n3-c3ccccc3)cnc12`, the “inhibition zone (IZ)” value is 16 mm in experiment [1]; 16 mm in [3]; 16 mm in experiment [6]; 16 mm in [8]; 20 mm in experiment [9]; 16 mm in [10]. In addition, the entries for the “inhibition zone (IZ)” value in experiment [12] and in [16] were 20 mm and 16 mm, respectively. In addition, the MIC in experiment [2], in experiment [4], in experiment [5], in experiment [7], in experiment [11] and in experiment [13] was 6.25 µg/mL (≈ 13.7 µM) in each case. Also, the MIC in experiment [14] and in experiment [15] was 6.25 µg/mL (≈ 13.7 µM) in each case.

As to `COCCn1c(S)nnc1-c1cnc2c(C(F)(F)F)cccc2c1N1CC(C)OC(C)C1` (configuration not stated), the “inhibition zone (IZ)” value was 16 mm in experiment [1]; 16 mm in experiment [3]; 16 mm in [6]; 16 mm in [8]; 20 mm in experiment [9]; 16 mm in experiment [10]. Moreover, the “inhibition zone (IZ)” value in experiment [12] came out at 20 mm; in experiment [16], 16 mm. The MIC in [2], in experiment [4], in experiment [5], in [7], in experiment [11] and in [13] was 6.25 µg/mL (≈ 13.4 µM) throughout. Besides, the MIC in experiment [14] and in experiment [15] was 6.25 µg/mL (≈ 13.4 µM) in each case.

On to `COCCn1c(S)nnc1-c1cnc2c(C(F)(F)F)cccc2c1NC1CC1`, for which the “inhibition zone (IZ)” value was found to be 16 mm in experiment [1]; 16 mm in experiment [3]; 16 mm in experiment [6]; 16 mm in experiment [8]; 20 mm in experiment [9]; 16 mm in [10]. For the same molecule, the “inhibition zone (IZ)” value came out at 20 mm in [12] and 16 mm in [16]. The MIC in [2], in experiment [4], in experiment [5], in experiment [7], in experiment [11] and in experiment [13] was 6.25 µg/mL (≈ 15.3 µM) throughout. For the same molecule, the MIC in [14] and in [15] was 6.25 µg/mL (≈ 15.3 µM) in each case.

Take `COCCn1c(S)nnc1-c1cnc2c(C(F)(F)F)cccc2c1NC1CCCCC1`: the “inhibition zone (IZ)” value in [1] worked out at 16 mm; in experiment [3], 16 mm; in experiment [6] it was 16 mm; in experiment [8], 16 mm; in [9], 20 mm; in [10] it was 16 mm. Moreover, the “inhibition zone (IZ)” value in experiment [12] is given as 20 mm; in [16], 16 mm. Further, the MIC in experiment [2], in experiment [4], in [5], in experiment [7], in experiment [11] and in [13] was 6.25 µg/mL (≈ 13.8 µM) throughout. Further, the MIC in experiment [14] and in experiment [15] was 6.25 µg/mL (≈ 13.8 µM) in each case.

Consider `FC(F)(F)c1cccc2c(N3CCC(N4CCOCC4)CC3)c(-c3nnc(S)n3-c3ccccc3)cnc12`, for which the “inhibition zone (IZ)” value in [1] was 16 mm; in experiment [3] it was 16 mm; in [6], 16 mm; in experiment [8] it was 16 mm; in experiment [9], 20 mm; in experiment [10], 16 mm. The “inhibition zone (IZ)” value in experiment [12] is 20 mm; in [16] it was 16 mm. The MIC in [2], in experiment [4], in [5], in experiment [7], in [11] and in experiment [13] was 6.25 µg/mL (≈ 11.6 µM) throughout. Moreover, the minimal inhibitory concentration (MIC) in experiment [14] and in experiment [15] was 6.25 µg/mL (≈ 11.6 µM) throughout.

Regarding `COCCn1c(S)nnc1-c1cnc2c(C(F)(F)F)cccc2c1N1CCOCC1`, the “inhibition zone (IZ)” value is recorded as 16 mm in [1]; 16 mm in experiment [3]; 16 mm in experiment [6]; 16 mm in experiment [8]; 20 mm in [9]; 16 mm in experiment [10]. The “inhibition zone (IZ)” value is 20 mm in [12] and 16 mm in experiment [16]. For the same molecule, the MIC in experiment [2], in experiment [4], in experiment [5], in [7], in [11] and in experiment [13] was 6.25 µg/mL (≈ 14.2 µM) throughout. Besides, the MIC in experiment [14] and in experiment [15] was 6.25 µg/mL (≈ 14.2 µM) each time.

On to `COCCn1c(S)nnc1-c1cnc2c(C(F)(F)F)cccc2c1NCCC(C)(C)C`, for which the “inhibition zone (IZ)” value in experiment [1] is 16 mm; in [3], 16 mm; in experiment [6] it was 16 mm; in experiment [8] it was under 10 mm; in experiment [9] it was under 10 mm; in experiment [10], under 10 mm. Besides, the “inhibition zone (IZ)” value in experiment [12] was 20 mm; in [16], under 10 mm. Besides, the MIC stood at 6.25 µg/mL (≈ 13.8 µM) in experiment [2]; 6.25 µg/mL (≈ 13.8 µM) in experiment [4]; 50 µg/mL (≈ 110 µM) in experiment [5]; 6.25 µg/mL (≈ 13.8 µM) in experiment [7]; 50 µg/mL (≈ 110 µM) in [11]; 50 µg/mL (≈ 110 µM) in experiment [13]. Moreover, the MIC is 6.25 µg/mL (≈ 13.8 µM) in [14] and 50 µg/mL (≈ 110 µM) in experiment [15].

The values above are taken from ChEMBL document CHEMBL1155347, “Synthesis and antimicrobial activities of novel quinoline derivatives carrying 1,2,4-triazole moiety” (2009).
